Assay results as given in ChEMBL document CHEMBL5096172, “Tricyclic Triazoles as σ1 Receptor Antagonists for Treating Pain” (J Med Chem, 2021).

Key:
[1] = Clearance in wistar rat at 10 mg/kg, po by HPLC-MS/MS analysis relative to liver blood flow; format: ADME, organism-based; conditions: in vivo
In short: (§1)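 Male Wistar rats (250−300 g, groups of 2) or male CD1 mice (25−30 g, groups of 16) dosed 10 mg/kg orally in 0.5% HPMC or 1 mg/kg iv in saline. Blood taken over time from saphenous vein or by intracardiac puncture into heparin tubes. Plasma spun at 4 °C, stored −80 °C, assayed by HPLC−MS/MS after protein precipitation. Noncompartmental analysis.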

[2] = Clearance in CD-1 mouse at 10 mg/kg, po by HPLC-MS/MS analysis relative to liver blood flow; format: ADME, organism-based; conditions: in vivo; in short: as §1

Cc1cc(OCCN2CCOCC2)nn1-c1ccc2ccccc2c1
CL [1]: 109% | CL [2]: 65%
